Source: ChEMBL document CHEMBL1138657 (2004)
Converted amounts (≈) assume the structure as drawn.

Legend:
K562 = assay: Cytotoxicity to reduce chronic myeloid leukemia K 562 cells; assay type: functional; conditions: Homo sapiens
How it was run: (§1)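 CC50 is the concentration in µM that reduces viability of human histiocytic lymphoma U937 or chronic myeloid leukemia K562 cells by 50%.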

Candida parapsilosis [1] = assay: Minimum inhibitory concentration to inhibit Candida parapsilosis ATCC 22019; assay type: functional, Fungi; conditions: Lodderomyces parapsilosis
How it was run: (§2)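 Broth microdilution per NCCLS document against 20 C. albicans strains. […] MIC is reported in µg/mL as the arithmetic mean ± SD. MIC50 and MIC90 are the MICs at which 50% and 90% of isolates are inhibited. C. parapsilosis ATCC22019 was run as the QC strain.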

Candida albicans [2] = assay: Antifungal activity to cause 99% reduction of surviving cells range is equal to 2-32; assay type: functional, Fungi
Candida parapsilosis [3] = assay: Antifungal activity to inhibit Candida parapsilosis ATCC 22019; assay type: functional, Fungi; conditions: Lodderomyces parapsilosis
Candida albicans [4] = assay: Minimum inhibitory concentration to inhibit Candida albicans strain range is equal to 1-8; assay type: functional, Fungi; how it was run: as §2
U-937 = assay: Cytotoxicity to reduce human histolytic lymphoma U937 cells; assay type: functional; how it was run: as §1
Candida albicans [5] = assay: Minimum inhibitory concentration to inhibit 90% of the isolates; assay type: functional, Fungi; how it was run: as §2
Candida albicans [6] = assay: Minimum inhibitory concentration to inhibit 50% of the isolates; assay type: functional, Fungi; how it was run: as §2
Candida albicans [7] = assay: Antifungal activity to cause 99% reduction of surviving cells in 50% isolates; assay type: functional, Fungi
Candida albicans [8] = assay: Antifungal activity to cause 99% reduction of surviving cells in 90% isolates; assay type: functional, Fungi
Candida albicans [9] = assay: Antifungal activity to cause 99% reduction of surviving cells range is equal to 4-16; assay type: functional, Fungi
Candida albicans [10] = assay: Minimum inhibitory concentration to inhibit Candida albicans strain range is equal to 16-128; assay type: functional, Fungi; how it was run: as §2
Candida albicans [11] = assay: Antifungal activity to cause 99% reduction of surviving cells range is equal to 32-128; assay type: functional, Fungi
Candida albicans [12] = assay: Minimum inhibitory concentration to inhibit Candida Albicans strain range is equal to 4-64; assay type: functional, Fungi; how it was run: as §2
Candida albicans [13] = assay: Minimum inhibitory concentration to inhibit 50% of the isolates
Candida albicans [14] = assay: Minimum inhibitory concentration to inhibit Candida albicans strain range is equal to 0.5-4; assay type: functional, Fungi; how it was run: as §2
Candida albicans [15] = assay: Antifungal activity to cause 99% reduction of surviving cells range is equal to 1-8; assay type: functional, Fungi
Candida albicans [16] = assay: Antifungal activity to cause 99% reduction of surviving cells range is equal to 2-16; assay type: functional, Fungi
Candida albicans [17] = assay: Minimum inhibitory concentration to inhibit Candida albicans strain range is equal to 1-4; assay type: functional, Fungi; how it was run: as §2
Candida albicans [18] = assay: Antifungal activity to cause 99% reduction of surviving cells range is equal to 8-16; assay type: functional, Fungi
Candida albicans [19] = assay: Minimum inhibitory concentration to inhibit Candida albicans strain range is equal to 8-64; assay type: functional, Fungi; how it was run: as §2
Candida albicans [20] = assay: Antifungal activity to cause 99% reduction of surviving cells range is equal to 16-128; assay type: functional, Fungi
Candida albicans [21] = assay: Antifungal activity to cause 99% reduction of surviving cells range is equal to 8-32; assay type: functional, Fungi
Candida albicans [22] = assay: Minimum inhibitory concentration to inhibit Candida albicans strain range is equal to 2-8; assay type: functional, Fungi; how it was run: as §2
Candida albicans [23] = assay: Minimum inhibitory concentration to inhibit Candida albicans strain range is equal to 0.125-64; assay type: functional, Fungi
Candida albicans [24] = assay: Antifungal activity to cause 99% reduction of surviving cells; assay type: functional, Fungi
Candida albicans [25] = assay: Minimum inhibitory concentration to inhibit Candida albicans strain range is equal to 32-128; assay type: functional, Fungi
Candida albicans [26] = assay: Antifungal activity to cause 99% reduction of surviving cells range is equal to 64-128; assay type: functional, Fungi
Candida albicans [27] = assay: Minimum inhibitory concentration to inhibit Candida albicans strain range is equal to 2-16; assay type: functional, Fungi
Candida albicans [28] = assay: Antifungal activity to cause 99% reduction of surviving cells range is equal to 4-32; assay type: functional, Fungi

SMILES | CC50 (K562) [µM] | MIC (Candida parapsilosis [1]) [µg/mL] | MFC (Candida parapsilosis [3]) [µg/mL] | CC50 (U-937) [µM] | MIC90 (Candida albicans [5]) [µg/mL] | MIC50 (Candida albicans [6]) [µg/mL] | MFC50 (Candida albicans [7]) [µg/mL] | MFC90 (Candida albicans [8]) [µg/mL] | also measured
Clc1ccc(OC(CCn2ccnc2)c2ccccc2)cc1 (stereo unspecified) | 221 | 4 (≈ 12.8 µM) | 32 (≈ 102 µM) | 84.9 | 4 (≈ 12.8 µM) | 2 (≈ 6.39 µM) | 4 (≈ 12.8 µM) | 16 (≈ 51.2 µM) | MFC (Candida albicans [2]): < 32 µg/mL; MIC (Candida albicans [4]): < 8 µg/mL
Clc1ccc(OC(CCn2ccnc2)c2ccccc2)c(Cl)c1 (stereo unspecified) | 96.7 | 2 (≈ 5.76 µM) | 8 (≈ 23 µM) | 56.5 | 8 (≈ 23 µM) | 4 (≈ 11.5 µM) | 8 (≈ 23 µM) | 8 (≈ 23 µM) | MFC (Candida albicans [9]): < 16 µg/mL; MIC (Candida albicans [4]): < 8 µg/mL
FC(F)(F)c1ccc(OC(CCn2ccnc2)c2ccccc2)cc1 (stereo unspecified) | 71 | 4 (≈ 11.5 µM) | 16 (≈ 46.2 µM) | 86 | 128 (≈ 370 µM) | 64 (≈ 185 µM) | 64 (≈ 185 µM) | 128 (≈ 370 µM) | MIC (Candida albicans [10]): < 128 µg/mL; MFC (Candida albicans [11]): < 128 µg/mL
Fc1ccc(OC(CCn2ccnc2)c2ccccc2)c(F)c1 (stereo unspecified) | 298 | 8 (≈ 25.5 µM) | 32 (≈ 102 µM) | 219 | 64 (≈ 204 µM) |  | 64 (≈ 204 µM) | 128 (≈ 407 µM) | MIC (Candida albicans [12]): < 64 µg/mL; MIC50 (Candida albicans [13]): 32 µg/mL (≈ 102 µM); MFC (Candida albicans [11]): < 128 µg/mL
Clc1ccc(C(CCn2ccnc2)Oc2ccc(Cl)cc2Cl)cc1 (stereo unspecified) | 54 | 0.5 (≈ 1.31 µM) | 8 (≈ 21 µM) | 61 | 4 (≈ 10.5 µM) | 2 (≈ 5.24 µM) | 4 (≈ 10.5 µM) | 4 (≈ 10.5 µM) | MIC (Candida albicans [14]): < 4 µg/mL; MFC (Candida albicans [15]): < 8 µg/mL
Fc1ccc(C(CCn2ccnc2)Oc2ccc(Cl)cc2Cl)cc1 (stereo unspecified) | 33.5 | 0.5 (≈ 1.37 µM) | 4 (≈ 11 µM) | 43.3 | 4 (≈ 11 µM) | 2 (≈ 5.48 µM) | 8 (≈ 21.9 µM) | 8 (≈ 21.9 µM) | MFC (Candida albicans [16]): < 16 µg/mL; MIC (Candida albicans [14]): < 4 µg/mL
Cc1ccc(C(CCn2ccnc2)Oc2ccc(Cl)cc2Cl)cc1 (stereo unspecified) | 31.4 | 1 (≈ 2.77 µM) | 4 (≈ 11.1 µM) | 40 | 8 (≈ 22.1 µM) | 2 (≈ 5.54 µM) | 4 (≈ 11.1 µM) | 16 (≈ 44.3 µM) | MFC (Candida albicans [16]): < 16 µg/mL; MIC (Candida albicans [17]): < 4 µg/mL
Cc1ccc(OC(CCn2ccnc2)c2ccccc2)cc1 (stereo unspecified) | 95.9 | 2 (≈ 6.84 µM) | 16 (≈ 54.7 µM) | 141 | 16 (≈ 54.7 µM) | 8 (≈ 27.4 µM) | 16 (≈ 54.7 µM) | 16 (≈ 54.7 µM) | MIC (Candida albicans [10]): 16 µg/mL (≈ 54.7 µM); MFC (Candida albicans [18]): < 16 µg/mL
O=[N+]([O-])c1ccc(OC(CCn2ccnc2)c2ccccc2)cc1 (stereo unspecified) | 102 |  | 32 (≈ 99 µM) | 97.2 | 32 (≈ 99 µM) | 32 (≈ 99 µM) | 32 (≈ 99 µM) | >128 | MIC (Candida albicans [19]): < 64 µg/mL; MIC (Candida parapsilosis [3]): 4 µg/mL (≈ 12.4 µM); MFC (Candida albicans [20]): < 128 µg/mL
Clc1ccc(COC(Cn2ccnc2)c2ccc(Cl)cc2Cl)cc1 (stereo unspecified) [ECONAZOLE] | 54.7 | 2 (≈ 5.24 µM) | 2 (≈ 5.24 µM) | 60 | 8 (≈ 21 µM) | 4 (≈ 10.5 µM) | 16 (≈ 41.9 µM) | 32 (≈ 83.8 µM) | MFC (Candida albicans [21]): < 32 µg/mL; MIC (Candida albicans [22]): < 8 µg/mL
OC(Cn1cncn1)(Cn1cncn1)c1ccc(F)cc1F [FLUCONAZOLE] | 385 | 0.5 (≈ 1.63 µM) | 8 (≈ 26.1 µM) | 316 | 64 (≈ 209 µM) | 2 (≈ 6.53 µM) |  |  | MIC (Candida albicans [23]): < 64 µg/mL; MFC (Candida albicans [24]): > 64 µg/mL
CNCCC(Oc1ccc(C(F)(F)F)cc1)c1ccccc1 (stereo unspecified) [FLUOXETINE] | 25 | 8 (≈ 25.9 µM) | 64 (≈ 207 µM) | 33.3 | 128 (≈ 414 µM) | 64 (≈ 207 µM) |  |  | MIC (Candida albicans [25]): < 128 µg/mL; MFC (Candida albicans [26]): < 128 µg/mL
CC(=O)N1CCN(c2ccc(OC[C@H]3CO[C@](Cn4ccnc4)(c4ccc(Cl)cc4Cl)O3)cc2)CC1 [KETOCONAZOLE] | 61.7 | 0.06 (≈ 0.113 µM) | 0.5 (≈ 0.941 µM) | 70 | 8 (≈ 15.1 µM) | 4 (≈ 7.53 µM) | 16 (≈ 30.1 µM) | 32 (≈ 60.2 µM) | MIC (Candida albicans [27]): < 16 µg/mL; MFC (Candida albicans [21]): < 32 µg/mL
Clc1ccc(COC(Cn2ccnc2)c2ccc(Cl)cc2Cl)c(Cl)c1 (stereo unspecified) [MICONAZOLE] | 39.3 | 1 (≈ 2.4 µM) | 0.5 (≈ 1.2 µM) | 40 | 4 (≈ 9.61 µM) | 4 (≈ 9.61 µM) | 8 (≈ 19.2 µM) | 16 (≈ 38.4 µM) | MIC (Candida albicans [4]): < 8 µg/mL; MFC (Candida albicans [28]): < 32 µg/mL
